Experimental data as given in ChEMBL document CHEMBL5385868, “Bifunctional carbazole derivatives for simultaneous therapy and fluorescence imaging in prion disease murine cell models” (Eur J Med Chem, 2023).
Calls of active or inactive are those of the source. The rule behind the calls is not given here.

Experiments:
[1] = Anti-prion activity against RML infected mouse ScGT1 cells assessed as reduction in PrPSc level measured after 5 days by Western blot analysis; type: functional, cell-based; details: ScGT1, 120 h
Outline: (§1)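 RML-infected ScGT1 cells, confluent, split 1:10 and seeded in triplicate; compound (DMSO stock diluted in water) added to medium two days after seeding at 0.1, 1 or 10 µM, vehicle control; 5 days treatment. Lysates (1 mg/mL) digested with 20 µg/mL PK, 1 h, 37 °C, stopped with PMSF, ultracentrifuged; pellets blotted with anti-PrP Fab D18. PrPSc remaining expressed relative to untreated lysates.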

[2] = Cytotoxicity against RML infected mouse ScGT1 cells assessed as reduction in cell viability at 10 uM measured after 5 days by MTT assay relative to control; type: toxicity, cell-based; details: scgt1, 120 h, time 5 day
Outline: (§2)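 MTT viability in RML-infected ScGT1 cells after 5 days exposure to 0.1, 1 or 10 µM compound, vehicle control. MTT 5 mg/mL in PBS for 3 h at 37 °C, 5% CO2; dissolved in DMSO/2-propanol (1:1), 30 min at room temperature, then plate read; triplicate.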

[3] = Cytotoxicity against RML infected mouse ScGT1 cells assessed as reduction in cell viability at 1 uM measured after 5 days by MTT assay relative to control; type: toxicity, cell-based; details: scgt1, 120 h, time 5 day; outline: as §2
[4] = Cytotoxicity against RML infected mouse ScGT1 cells assessed as reduction in cell viability at 0.1 uM measured after 5 days by MTT assay relative to control; type: toxicity, cell-based; details: scgt1, 120 h, time 5 day; outline: as §2
[5] = Anti-prion activity against RML infected mouse ScGT1 cell lysate assessed as PrPSc residual level at 10 uM measured after 5 days by Western blot analysis relative to control; type: functional; details: time 5 day; outline: as §1
[6] = Anti-prion activity against RML infected mouse ScGT1 cell lysate assessed as PrPSc residual level at 1 uM measured after 5 days by Western blot analysis relative to control; type: functional; details: time 5 day; outline: as §1
[7] = Anti-prion activity against RML infected mouse ScGT1 cell lysate assessed as PrPSc residual level at 0.1 uM measured after 5 days by Western blot analysis relative to control; type: functional; details: time 5 day; outline: as §1
GT1 = experiment: Anti-prion activity against mouse GT1 cells assessed as reduction in PrPSc level at 0.1 to 10 uM measured after 5 days by Western blot analysis; type: functional, cell-based; details: dose 0.1-10 µM, time 5.0 day
[8] = Anti-prion activity against RML infected mouse ScGT1 cell assessed as PrPSc clearance level measured after 5 days by Western blot analysis; type: functional, cell-based; details: ScGT1, 120 h; outline: as §1
N2a [9] = experiment: Effect on N2a mouse cells assessed appearance of protein aggregates measured after 60 mins by fluorescence based confocal microscopy based analysis; type: functional, cell-based
Outline: (§3)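 N2a cells on coverslips at semi-confluence for 24 h, fixed in 4% paraformaldehyde, permeabilised with 0.2% Triton X-100, denatured with 6 M GdnHCl for 10 min, blocked with 1% BSA, then stained with 0.025% compound for 60 min. Anti-PrP mAb W226 as counterstain, DAPI for nuclei; confocal imaging with FITC/TRITC filters.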

[10] = target: Major prion protein (Mus musculus) (UniProt P04925); experiment: Inhibition of full length recombinant mouse PrP (89 to 231 residues) expressed in Escherichia coli BL21 (DE3) cells to PrPSc conversion assessed as RML amplification at 10 uM in presence of PMCA
Chain of Major prion protein (Mus musculus) (P04925 whole entry, the tested form may be a part): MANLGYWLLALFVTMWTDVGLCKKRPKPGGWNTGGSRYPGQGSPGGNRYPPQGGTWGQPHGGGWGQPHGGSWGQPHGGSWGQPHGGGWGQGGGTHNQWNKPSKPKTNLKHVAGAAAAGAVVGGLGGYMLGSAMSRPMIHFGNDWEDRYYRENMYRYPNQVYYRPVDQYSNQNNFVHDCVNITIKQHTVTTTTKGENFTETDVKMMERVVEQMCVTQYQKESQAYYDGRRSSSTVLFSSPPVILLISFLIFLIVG

[11] = target: Major prion protein (Mus musculus) (UniProt P04925); experiment: Inhibition of full length recombinant mouse PrP (89 to 231 residues) expressed in Escherichia coli BL21 (DE3) cells to PrPSc conversion assessed as RML amplification at 10 uM
N2a [12] = experiment: Effect on N2a mouse cells assessed appearance of protein clusters measured after 60 mins by fluorescence based confocal microscopy based analysis; type: functional, cell-based; outline: as §3
[13] = target: Major prion protein (Mus musculus) (UniProt P04925); experiment: Inhibition of full length recombinant mouse PrP (89 to 231 residues) expressed in Escherichia coli BL21 (DE3) cells to PrPSc conversion assessed as vCJD prion amplification at 10 uM in presence of PMCA
Outline: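 vCJD prions serially diluted 10^-5 to 10^-8 into 10% brain homogenate from Tg(MHu2M) mice expressing chimeric human-murine PrP, in conversion buffer with 0.05% digitonin. Substrate supplemented with PBS or 10 µM compound. PMCA: incubation at 37/40 °C with 40 s sonication pulses at 270–280 W.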

[14] = target: Major prion protein (Mus musculus) (UniProt P04925); experiment: Inhibition of full length recombinant mouse PrP (89 to 231 residues) expressed in Escherichia coli BL21 (DE3) cells to PrPSc conversion assessed as vCJD prion amplification at 10 uM
[15] = Anti-prion activity against 22L prion infected mouse ScGT1 cells assessed as reduction in PrPSc level measured after 5 days by Western blot analysis; type: functional, cell-based; details: ScGT1, 120 h
Outline: (§4)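 22L-infected ScGT1 or ScN2a cells given compound in medium (vehicle ≤0.001% DMSO), triplicate. Lysates digested with 20 µg/mL PK for 1 h at 37 °C, stopped with PMSF, ultracentrifuged; PK-resistant PrP detected by Western blot with anti-PrP Fab D18 and HRP-conjugated secondary, ECL read-out.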

ScN2a = experiment: Anti-prion activity against 22L prion infected mouse ScN2a cells assessed as reduction in PrPSc level measured after 5 days by Western blot analysis; type: functional, cell-based; details: 120 h; outline: as §4
[16] = target: Major prion protein (Mus musculus) (UniProt P04925); experiment: Inhibition of full length recombinant mouse PrP (89 to 231 residues) expressed in Escherichia coli BL21 (DE3) cells to PrPSc conversion assessed as lag time for protein aggregation at 4 uM measured after 72 hrs by spectramax fluorescence microplate reader analysis
[17] = target: Major prion protein (Mus musculus) (UniProt P04925); experiment: Inhibition of full length recombinant mouse PrP (89 to 231 residues) expressed in Escherichia coli BL21 (DE3) cells to PrPSc conversion assessed as lag time for protein aggregation at 20 uM measured after 72 hrs by spectramax fluorescence microplate reader analysis
[18] = target: Major prion protein (Mus musculus) (UniProt P04925); experiment: Inhibition of full length recombinant mouse PrP (89 to 231 residues) expressed in Escherichia coli BL21 (DE3) cells to PrPSc conversion assessed as lag time for protein aggregation at 40 uM measured after 72 hrs by spectramax fluorescence microplate reader analysis
[19] = (§5) Anti-prion activity against RML infected mouse ScGT1 cells assessed as inhibition of PrPSc formation measured after 5 days by Western blot analysis; type: functional; details: dose 0.1-10 µM; time 5 day; outline: as §1
ScGT1 = experiment: as §5; type: functional; details: dose 0.1-10 µM, time 5.0 day; outline: as §1

SMILES: CCN(CC)CC(=O)Nc1ccc2[nH]c3ccc(NC(=O)CN(CC)CC)cc3c2c1
- EC50 [1]: 2.25 µM
- Activity [2]: 103%
- Cell viability (% of control) [3]: 99%
- Cell viability relative to control [4]: 108%
- Activity [5]: 31%
- Activity [6]: 57%
- Activity [7]: 84%
- Activity (GT1): inactive
- EC50 [8]: 8 µM

SMILES: O=C(CN1CCCCC1)Nc1ccc2[nH]c3ccc(NC(=O)CN4CCCCC4)cc3c2c1
- Activity [2]: 69%
- Cell viability (% of control) [3]: 76%
- Cell viability relative to control [4]: 81%
- Activity [5]: 44%
- Activity [6]: 105%
- Activity [7]: 109%

SMILES: CC(C)N(CC(=O)Nc1ccc2[nH]c3ccc(NC(=O)CN(C(C)C)C(C)C)cc3c2c1)C(C)C
- Activity [2]: 61%
- Cell viability (% of control) [3]: 75%
- Cell viability relative to control [4]: 92%
- Activity [5]: 24%
- Activity [6]: 39%
- Activity [7]: 73%

SMILES: O=C(Cn1ccnc1)Nc1ccc2[nH]c3ccc(NC(=O)Cn4ccnc4)cc3c2c1
- Activity [2]: 77%
- Cell viability (% of control) [3]: 89%
- Cell viability relative to control [4]: 100%
- Activity [5]: 74%
- Activity [6]: 98%
- Activity [7]: 120%

SMILES: O=C(CN1CCN(c2ccccc2)CC1)Nc1ccc2[nH]c3ccc(NC(=O)CN4CCN(c5ccccc5)CC4)cc3c2c1
- Activity [2]: 63%
- Cell viability (% of control) [3]: 73%
- Cell viability relative to control [4]: 71%
- Activity [5]: 134%
- Activity [6]: 136%
- Activity [7]: 124%

SMILES: O=C(CN1CCOCC1)Nc1ccc2[nH]c3ccc(NC(=O)CN4CCOCC4)cc3c2c1
- Activity [2]: 84%
- Cell viability (% of control) [3]: 86%
- Cell viability relative to control [4]: 101%
- Activity [5]: 59%
- Activity [6]: 102%
- Activity [7]: 96%

SMILES: CN(C)CC(=O)Nc1ccc2[nH]c3ccc(NC(=O)CN(C)C)cc3c2c1
- Activity (N2a [9]): Active
- inhibition [10]: Active
- inhibition [11]: inactive
- Activity (N2a [12]): inactive
- inhibition [13]: inactive
- inhibition [14]: inactive
- EC50 [1]: 1.35 µM
- Activity [2]: 95%
- Cell viability (% of control) [3]: 99%
- Cell viability relative to control [4]: 111%
- Activity [5]: 17%
- Activity [6]: 47%
- Activity [7]: 130%
- Activity (GT1): inactive
- EC50 [8]: 6.6 µM
- EC50 [15]: 33.5 µM
- EC50 (ScN2a): 7.3 µM
- TIME [16]: 21.5 h
- TIME [17]: 5 h
- TIME [18]: 9.5 h

SMILES: O=C(CN1CCCC1)Nc1ccc(Cc2ccc(NC(=O)CN3CCCC3)cc2)cc1
- Activity [2]: 50%
- Cell viability (% of control) [3]: 69%
- Cell viability relative to control [4]: 85%
- Activity [5]: 13%
- Activity [6]: 103%
- Activity [7]: 127%
- Activity [19]: 7.8 µM
- Activity (GT1): inactive
- EC50 [8]: 2.5 µM

SMILES: O=C(CN1CCCC1)Nc1ccc2[nH]c3ccccc3c2c1
- Activity [2]: 29%
- Cell viability (% of control) [3]: 72%
- Cell viability relative to control [4]: 83%
- Activity [5]: 26%
- Activity [6]: 75%
- Activity [7]: 78%

SMILES: O=C(CN1CCCC1)Nc1ccc2[nH]c3ccc(NC(=O)CN4CCCC4)cc3c2c1
- Activity [2]: 71%
- Cell viability (% of control) [3]: 85%
- Cell viability relative to control [4]: 118%
- Activity [5]: 27%
- Activity [6]: 103%
- Activity [7]: 148%
- Activity [19]: 7.4 µM
- Activity (ScGT1): Dose-Dependent Effect

SMILES: CN1CCN(CC(=O)Nc2ccc3[nH]c4ccc(NC(=O)CN5CCN(C)CC5)cc4c3c2)CC1
- Activity [2]: 47%
- Cell viability (% of control) [3]: 70%
- Cell viability relative to control [4]: 99%
- Activity [5]: 28%
- Activity [6]: 46%
- Activity [7]: 85%
